Test results: ChEMBL document CHEMBL1155387, “Substituted fused bicyclic pyrrolizinones as potent, orally bioavailable hNK1 antagonists” (Bioorg Med Chem Lett, 2010)
“And” between values parts separate entries of the source, which are not always exact repeats. Equal values may be shown once.

Tests used:
Substance-P receptor [1] = molecular target: T1, Substance-P receptor (Homo sapiens, UniProt P25103); test: Displacement of [125I]substance P from human NK1 receptor expressed in CHO cells in the presence of 50 percent human serum; type: cell-based
Gerbillinae [2] = test: Inhibition of GR-73632-induced foot tapping in gerbils at 3 mg/kg, iv after 24 hrs; type: functional; details: for inhibition in vivo at 3 mg/kg: Gerbillinae, iv, 24 h
Method in brief: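 Gerbils dosed iv at 3 mg/kg; foot tapping induced by NK1 agonist GR73632 evaluated 24 h post-dose; percent inhibition of the tapping response.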

Gerbillinae [3] = test: Inhibition of GR-73632-induced foot tapping in gerbils at 1 mg/kg, iv after 0.1 hrs; type: functional
Substance-P receptor [4] = molecular target: T1, Substance-P receptor; test: Displacement of [125I]substance P from human NK1 receptor expressed in CHO cells; type: cell-based
Method in brief: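 Competition binding: [125I]-labelled substance P displaced from cloned human NK1 receptor expressed in CHO cells; IC50 reported as mean of n = 3.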

Substance-P receptor [5] = molecular target: T1, Substance-P receptor; test: Antagonist activity at human NK1 receptor expressed in CHO cells assessed as inhibition of substance P-induced inositol phosphate generation at 100 nM; type: functional, cell-based
Gerbillinae [6] = test: Inhibition of GR-73632-induced foot tapping in gerbils at 1 mg/kg, iv after 1 hr; type: functional
Method in brief: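 Gerbils given 1 mg/kg iv; GR73632-induced foot tapping challenged 1 h after dosing; inhibition of tapping scored.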

[7] = Volume of distribution in rat; type: ADME, organism-based; details: in vivo
[8] = Stability in human microsomes assessed as compound remaining after 60 mins; type: ADME, Microsome; details: read-out: Stability
[9] = Stability in rat microsomes assessed as compound remaining after 60 mins; type: ADME, Microsome; details: read-out: Stability
[10] = Half life in dog; type: ADME, organism-based, Canis lupus familiaris; details: in vivo
[11] = Potency (IC50) in iv dosed gerbil after 1 hr; details: gerbillinae, plasma
[12] = Volume of distribution in dog; type: ADME, organism-based, Canis lupus familiaris; details: in vivo
[13] = Inhibition of sodium channel
Method in brief: (§1)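 Ion-channel binding assay; IC50 values calculated for sodium channel and for calcium channel (diltiazem site).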

Cytochrome P450 2C9 = Cytochrome P450 2C9 (Homo sapiens, UniProt P11712); test: Inhibition of CYP2C9; type: ADME
[14] = Induction of CYP3A4 expression in human LS180 cells relative to rifampin; type: ADME, cell-based
Method in brief: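 Human LS180 cells treated with test compound at 10 µM. CYP3A4 induction is expressed as fold induction.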

[15] = Plasma clearance in dog; type: ADME, organism-based, Canis lupus familiaris
[16] = Displacement of diltiazem […] from calcium channel; method in brief: as §1
[17] = Half life in rat; type: ADME, organism-based; details: in vivo
[18] = molecular target: T2, PXR (nuclear receptor subfamily 1 group I member 2) (Homo sapiens, UniProt O75469); test: inhibition of human PXR at 10 uM
T2 sequence (O75469 whole entry): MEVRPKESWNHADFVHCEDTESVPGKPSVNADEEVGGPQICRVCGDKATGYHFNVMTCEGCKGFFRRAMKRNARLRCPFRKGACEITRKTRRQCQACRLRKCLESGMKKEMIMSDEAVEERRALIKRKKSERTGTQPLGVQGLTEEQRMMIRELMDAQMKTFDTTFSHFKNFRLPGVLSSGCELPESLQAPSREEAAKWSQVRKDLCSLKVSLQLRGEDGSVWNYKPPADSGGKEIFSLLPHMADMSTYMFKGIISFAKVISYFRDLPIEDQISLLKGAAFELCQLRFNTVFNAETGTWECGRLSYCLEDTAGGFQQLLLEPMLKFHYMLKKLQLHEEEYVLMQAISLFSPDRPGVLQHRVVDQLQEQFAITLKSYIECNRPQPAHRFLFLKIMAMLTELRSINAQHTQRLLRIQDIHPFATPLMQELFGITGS

Gerbillinae [19] = test: Inhibition of GR-73632-induced foot taping in iv dosed gerbils after 24 hrs; type: functional; details: read-out: ID50 (the source's name)
[20] = Plasma clearance in rhesus monkey; type: ADME, organism-based, Macaca mulatta
Cytochrome P450 2D6 = Cytochrome P450 2D6 (Homo sapiens, UniProt P10635); test: Inhibition of CYP2D6; type: ADME
[21] = Plasma clearance in rat; type: ADME, organism-based
Cytochrome P450 3A4 = Cytochrome P450 3A4 (Homo sapiens, UniProt P08684); test: Inhibition of CYP3A4; type: ADME
[22] = Volume of distribution in rhesus monkey; type: ADME, organism-based, Macaca mulatta; details: in vivo
[23] = Ratio of drug level in brain to plasma in rat at 1 mg/kg, iv after 4 hrs; type: ADME, organism-based; parameters: dose 1 mg/kg, route intravenous; details: brain and plasma
[24] = Potency (IC50) in iv dosed gerbil brain after 1 hr; details: gerbillinae
[25] = Stability in dog microsomes assessed as compound remaining after 60 mins; type: ADME, Canis lupus familiaris, Microsome; details: read-out: Stability
[26] = Stability in rhesus monkey microsomes assessed as compound remaining after 60 mins; type: ADME, Macaca mulatta, Microsome; details: read-out: Stability
Gerbillinae [27] = test: Inhibition of GR-73632-induced foot taping in iv dosed gerbils after 1 hr; type: functional; details: read-out: ID50 (the source's name)
[28] = Oral bioavailability in dog; type: ADME, organism-based, Canis lupus familiaris; details: in vivo
[29] = Oral bioavailability in rhesus monkey; type: ADME, organism-based, Macaca mulatta; details: in vivo
[30] = Oral bioavailability in rat; type: ADME, organism-based; details: in vivo
[31] = Half life in rhesus monkey; type: ADME, organism-based, Macaca mulatta; details: in vivo

T1 sequence (P25103 whole entry): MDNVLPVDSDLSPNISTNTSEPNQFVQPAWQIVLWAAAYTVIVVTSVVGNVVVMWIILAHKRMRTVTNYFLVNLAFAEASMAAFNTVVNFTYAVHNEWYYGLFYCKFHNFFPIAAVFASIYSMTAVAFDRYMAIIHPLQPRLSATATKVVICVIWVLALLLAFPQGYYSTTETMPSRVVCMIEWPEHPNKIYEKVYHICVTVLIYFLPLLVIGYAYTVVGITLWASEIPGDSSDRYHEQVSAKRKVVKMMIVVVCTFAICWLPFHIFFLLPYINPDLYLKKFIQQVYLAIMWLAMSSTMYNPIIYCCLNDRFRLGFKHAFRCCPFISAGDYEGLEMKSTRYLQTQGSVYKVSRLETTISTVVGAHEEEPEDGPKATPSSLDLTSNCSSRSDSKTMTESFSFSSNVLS
Sequence of Cytochrome P450 2C9 (P11712 whole entry): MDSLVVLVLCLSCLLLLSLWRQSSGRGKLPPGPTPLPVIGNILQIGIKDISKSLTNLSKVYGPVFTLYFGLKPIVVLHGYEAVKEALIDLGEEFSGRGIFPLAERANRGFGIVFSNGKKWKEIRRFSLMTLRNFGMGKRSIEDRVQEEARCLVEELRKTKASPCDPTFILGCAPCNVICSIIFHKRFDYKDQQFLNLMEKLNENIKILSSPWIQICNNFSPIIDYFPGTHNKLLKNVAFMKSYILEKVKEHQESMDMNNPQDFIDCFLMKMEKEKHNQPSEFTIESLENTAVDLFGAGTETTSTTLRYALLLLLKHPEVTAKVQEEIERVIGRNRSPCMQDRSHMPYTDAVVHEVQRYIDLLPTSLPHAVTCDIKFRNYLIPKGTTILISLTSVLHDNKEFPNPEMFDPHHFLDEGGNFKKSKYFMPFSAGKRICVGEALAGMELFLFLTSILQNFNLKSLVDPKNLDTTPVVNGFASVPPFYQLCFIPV
Sequence of Cytochrome P450 3A4 (P08684 whole entry): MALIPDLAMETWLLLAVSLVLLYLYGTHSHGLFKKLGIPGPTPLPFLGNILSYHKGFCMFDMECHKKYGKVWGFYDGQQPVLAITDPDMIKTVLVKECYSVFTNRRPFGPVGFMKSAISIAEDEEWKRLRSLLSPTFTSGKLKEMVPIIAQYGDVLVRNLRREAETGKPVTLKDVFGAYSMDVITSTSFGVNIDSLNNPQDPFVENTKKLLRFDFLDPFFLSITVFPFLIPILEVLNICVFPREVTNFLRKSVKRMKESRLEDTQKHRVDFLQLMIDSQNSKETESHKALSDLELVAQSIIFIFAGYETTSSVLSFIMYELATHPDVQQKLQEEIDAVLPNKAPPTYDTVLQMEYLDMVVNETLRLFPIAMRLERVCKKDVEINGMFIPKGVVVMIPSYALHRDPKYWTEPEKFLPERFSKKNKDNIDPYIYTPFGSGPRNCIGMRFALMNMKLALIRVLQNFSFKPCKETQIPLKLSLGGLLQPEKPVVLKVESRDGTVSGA
Sequence of Cytochrome P450 2D6 (P10635 whole entry): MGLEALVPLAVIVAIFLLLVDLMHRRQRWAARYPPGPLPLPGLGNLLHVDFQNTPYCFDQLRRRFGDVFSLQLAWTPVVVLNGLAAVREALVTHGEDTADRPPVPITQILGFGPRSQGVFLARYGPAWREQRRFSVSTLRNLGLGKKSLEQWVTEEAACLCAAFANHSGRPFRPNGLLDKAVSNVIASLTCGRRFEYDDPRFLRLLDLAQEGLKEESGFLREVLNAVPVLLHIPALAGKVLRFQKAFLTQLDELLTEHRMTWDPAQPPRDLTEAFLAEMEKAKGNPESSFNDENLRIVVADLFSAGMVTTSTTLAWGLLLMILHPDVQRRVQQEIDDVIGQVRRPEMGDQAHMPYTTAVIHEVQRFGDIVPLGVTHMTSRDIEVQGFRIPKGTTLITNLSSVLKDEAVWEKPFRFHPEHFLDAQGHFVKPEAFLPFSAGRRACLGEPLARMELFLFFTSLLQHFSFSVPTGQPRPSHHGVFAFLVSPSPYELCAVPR

For `CC(=O)N1C[C@H](O[C@H](C)c2cc(C(F)(F)F)cc(C(F)(F)F)c2)[C@@H](c2ccc(F)cc2)[C@@H]1CO`, which IC50 (Substance-P receptor [1]) is on record?
The IC50 was 43.1 nM.

And the inhibition in vivo at 3 mg/kg (Gerbillinae [2])?
The inhibition in vivo at 3 mg/kg was 0%.

And the inhibition in vivo at 1 mg/kg (Gerbillinae [3])?
The inhibition in vivo at 1 mg/kg was 49%.

And the IC50 (Substance-P receptor [4])?
The IC50 was 0.3 nM.

What about the inhibition of substance P-induced inositol phosphate generation (Substance-P receptor [5]) of the same compound?
Its inhibition of substance P-induced inositol phosphate generation is 91%.

For `C[C@@H](O[C@H]1CN2C(=O)CC[C@H]2[C@@H]1c1ccc(F)cc1)c1cc(C(F)(F)F)cc(C(F)(F)F)c1`, which IC50 (Substance-P receptor [1]) is on record?
The IC50 was 2.2 nM.

And the inhibition in vivo at 3 mg/kg (Gerbillinae [2])?
Its inhibition in vivo at 3 mg/kg is 100%.

And the inhibition in vivo at 1 mg/kg (Gerbillinae [3])?
The inhibition in vivo at 1 mg/kg was 100%.

What about the inhibition of substance P-induced inositol phosphate generation (Substance-P receptor [5]) of the same compound?
Its inhibition of substance P-induced inositol phosphate generation is 67%.

What about the inhibition in vivo at 1 mg/kg (Gerbillinae [6]) of the same compound?
The inhibition in vivo at 1 mg/kg was 100%.

Which Vd [7] does the source give for `C[C@@H](O[C@H]1CN2C(=O)C(O)C[C@H]2[C@@H]1c1ccc(F)cc1)c1cc(C(F)(F)F)cc(C(F)(F)F)c1` (stereo in doubt; 2b) here?
The Vd was 4.2 L/kg.

What about the IC50 (Substance-P receptor [1]) of the same compound?
The IC50 was 0.91 nM.

And the remaining at 1 h [8]?
Its remaining at 1 h is 54%.

And the remaining at 1 h [9]?
The remaining at 1 h was 60%.

What about the half-life [10] of the same compound?
Its half-life is 128 h.

What about the IC50 at 1 h [11] of the same compound?
The IC50 at 1 h was 8.4 nM.

What about the Vd [12] of the same compound?
The Vd was 2.8 L/kg.

And the IC50 [13]?
The IC50 was 4360 nM and 2600 nM.

What about the INH (Cytochrome P450 2C9) of the same compound?
The INH was greater than 100 µM.

What about the Ratio [14] of the same compound?
Its Ratio is 13.

And the clearance [15]?
The clearance was 0.8 mL/min/kg.

What about the IC50 [16] of the same compound?
The IC50 was 9400 nM and 2600 nM.

And the half-life [17]?
Its half-life is 13 h.

What about the inhibition at 10 µM [18] of the same compound?
Its inhibition at 10 µM is 31%.

And the ED50 (Gerbillinae [19])?
The ED50 was 0.016 mg/kg.

And the “inhibition (INH)” value (Gerbillinae [2]; 3 mg/kg)?
The value was 100%.

What about the clearance [20] of the same compound?
The clearance was 1 mL/min/kg.

And the INH (Cytochrome P450 2D6)?
Its INH is 62.2 µM.

What about the clearance [21] of the same compound?
The clearance was 5.1 mL/min/kg.

And the INH (Cytochrome P450 3A4)?
The INH was greater than 100 µM.

And the Vd [22]?
Its Vd is 2.6 L/kg.

And the Kp at 4 h [23]?
The Kp at 4 h was 1.

And the IC50 at 1 h [24]?
The IC50 at 1 h was 3.8 nM.

What about the remaining at 1 h [25] of the same compound?
The remaining at 1 h was 73%.

And the remaining at 1 h [26]?
Its remaining at 1 h is 23%.

What about the IC50 (Substance-P receptor [4]) of the same compound?
Its IC50 is 0.08 nM.

And the ED50 (Gerbillinae [27])?
The ED50 was 0.02 mg/kg.

And the bioavailability [28]?
Its bioavailability is 98%.

What about the bioavailability [29] of the same compound?
The bioavailability was 68%.

What about the bioavailability [30] of the same compound?
The bioavailability was 93%.

What about the half-life [31] of the same compound?
The half-life was 80.4 h.
